High-throughput results: PubChem BioAssay, several laboratories
Most compounds without a hit are left out; they make up all but 1.5% or so of the library.
CSN inh: blocks human CSN-mediated cullin deneddylation. Q92905. Purified CSN, SCF-Nedd8-OG deneddylation, fluorescence polarization. inhibition, % at 12.5 µM. 360,000 compounds, 0.38% hits;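 active = pattern-corrected inhibition above about 35%, with an unprinted fluorescence ratio check between 0.5 and 1.5, limit read from the data, passing the limit was not always enough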
Target sequence (Q92905 whole entry, looked up, one chain of several): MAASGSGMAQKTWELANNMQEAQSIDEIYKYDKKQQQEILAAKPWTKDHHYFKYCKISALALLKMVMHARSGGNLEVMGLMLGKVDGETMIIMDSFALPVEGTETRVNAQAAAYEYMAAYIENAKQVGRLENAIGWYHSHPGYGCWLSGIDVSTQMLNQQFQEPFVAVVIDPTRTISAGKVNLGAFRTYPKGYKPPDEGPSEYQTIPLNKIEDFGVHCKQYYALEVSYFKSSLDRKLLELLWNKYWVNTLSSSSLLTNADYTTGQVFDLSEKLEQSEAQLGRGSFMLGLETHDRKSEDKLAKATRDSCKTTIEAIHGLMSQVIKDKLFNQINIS
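assay system = purified human Csn5 enzyme expressed in HEK293T cells | amount = 0.24 nM enzyme | buffer or medium = Tris/NaCl/DTT buffer, pH 7.5 | reagent = 10 nM SCFSkp2-Nedd8OG | compound = one concentration, 12.5 µM, 0.25% DMSO | times = 90 min reaction at room temperature | signal = FP | read-out basis = % inhibition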
LANA-H2B inh: blocks KSHV LANA binding to histone H2A/H2B; Q9QR71; cell-free LANA-H2A/H2B peptide, fluorescence polarization; inhibition, % (concentration not given with the values); 320,000 compounds, 0.6% hits; in the data active = inhibition mostly above about 10%, no sharp cut-off; inactive = mostly below about 6.7%
Bfl-1 A1 inh: inhibitors of the anti-apoptotic protein A1, read as caspase activation; MEF A1-2A-BIM cells, Caspase-Glo 3/7 luminescence, 3 h; percent of clofoctol response, vehicle zero; caspase activation, % (concentration not given with the values); 330,000 compounds, 0.066% hits; AID 2462;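 active = over half of replicate activation scores above 10%, or exactly half above 10 with the replicate mean above 10; inconclusive = replicate mean below 10 yet half the replicates above 10; inactive = over half of replicates below 10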
ZTA counter: counter-screen for EBNA-1 inhibitors: inhibitors of Epstein-Barr virus ZTA | P03206 | ZTA-DNA binding, fluorescence polarization | inhibition, % at 11 µM | 320,000 compounds, 0.15% hits; in the data active = inhibition above about 33%
Target sequence (P03206 whole entry, looked up): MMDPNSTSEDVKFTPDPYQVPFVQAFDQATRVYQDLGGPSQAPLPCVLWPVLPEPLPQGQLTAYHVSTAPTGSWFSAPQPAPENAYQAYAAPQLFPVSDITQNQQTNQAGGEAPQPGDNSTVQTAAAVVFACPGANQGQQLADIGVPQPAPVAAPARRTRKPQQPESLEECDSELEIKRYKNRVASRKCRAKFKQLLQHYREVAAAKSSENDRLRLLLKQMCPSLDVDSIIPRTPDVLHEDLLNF
HNF4A DNA FP: change in binding of human HNF4 alpha to DNA | activity change, % at 10 µM | 360,000 compounds, 0.3% hits | HNF4a-FITC DNA binding, fluorescence polarization, 1 h | P41235; in the data active = activity change above about 30%, passing the limit was not always enough
EBNA-1 inh: blocks EBNA-1 binding to DNA. 300,000 compounds, 0.34% hits. inhibition, % at 14.8 µM. EBNA-1 DNA binding, fluorescence polarization. AID 1950; in the data active = inhibition above about 28%
EBNA-1 confirm: EBNA-1 (EBV) inhibition, confirmation. shares compounds with EBNA-1 inh. Recombinant EBNA-1 DBD, Cy5-DNA fluorescence polarization. inhibition, % at 14.8 µM. 830 compounds, 35% hits. AID 2292;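 active = mean inhibition across replicates above a set limit taken from the earlier primary screen, cut at about 28% in these data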
ZTA counter trip: ZTA (EBV) inhibition, triplicate counter-screen; Zta-ZRE DNA binding, Cy5 fluorescence polarization; 830 tested, under 10 active; inhibition, % at 11.1 µM; shares compounds with EBNA-1 inh;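 active = mean inhibition over triplicates above a set limit taken from the primary EBNA-1 screen, cut at about 37% in these data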;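 note: purified full length Zta protein with Cy5 labeled ZRE DNA probe; inhibitors lower polarization by freeing the labeled DNA probe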
ZTA inh confirm: EBV ZTA DNA binding inhibition, confirmation; shares compounds with ZTA counter; Zta-ZRE DNA binding, fluorescence polarization; inhibition, % at 11.1 µM; 320 compounds, 30% hits;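 active = mean inhibition across triplicate runs above the hit threshold derived for the original primary screen, cut at about 33% in these data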
EBNA1 counter: EBNA-1 DNA binding inhibition, counter-screen for ZTA; shares compounds with ZTA counter; fluorescence polarization; inhibition, % at 14.8 µM; 320 tested, under 10 active; call rule not given here
CSN5 deneddyl: Csn5 (human) deneddylation inhibition, single-concentration validation; shares compounds with CSN inh; Csn5 deneddylation of SCF-Nedd8OG, fluorescence polarization, 90 min; inhibition, % at 16.6 µM; 540 compounds, 62% hits; AID 720654; in the data active = inhibition above about 50%
MMP-2 counter: counter-screen for CSN deneddylation inhibitors: human MMP-2 inhibition; 540 compounds, 33% hits; recombinant MMP-2, FRET substrate fluorescence, 60 min; inhibition, % at 16.6 µM; shares compounds with CSN inh;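 active = corrected plate-normalized z-score of 5 or more, or -5 or less, or inhibition of 15% or more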
Thrombin cntr: thrombin (bovine) inhibition, counter-screen for CSN hits; bovine thrombin cleavage of Ub4-pepOG, fluorescence polarization; AID 720656; inhibition, % at 16.6 µM; shares compounds with CSN inh; 540 compounds, 49% hits;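 active = inhibition at or above a set limit, with a fluorescence interference ratio between 0.5 and a set maximum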
Of the large screens only hits and unclear results are named; the others gave an inactive call (follow-up assays come after a bar, where shown).

Cc1cc(/C=C2\SC(=S)N(C)C2=O)c(C)n1-c1ccccc1O	CSN inh 39, EBNA-1 inh 35 | EBNA-1 confirm 43 | ZTA counter trip inactive | CSN5 deneddyl 63 | MMP-2 counter inactive | Thrombin cntr 37
COc1ccc(OC)c(N)c1	ZTA counter 37 | ZTA inh confirm inactive | EBNA1 counter inactive
COc1cccc2c1C(=O)c1c(O)c3c(c(O)c1C2=O)C[C@@](O)(C(C)=O)C[C@@H]3O[C@H]1C[C@H](N)[C@H](O)[C@H](C)O1	none (no result: LANA-H2B inh, Bfl-1 A1 inh, ZTA counter, EBNA-1 inh)
Cc1c(C)n(Cc2ccccc2)c2ncnc(NN)c12	ZTA counter 39 | ZTA inh confirm inactive | EBNA1 counter inactive
CCN(CC)CCOC(=O)c1ccc(N/C=C(/C#N)c2nc(-c3ccc(OC)cc3)cs2)cc1	CSN inh 137, ZTA counter 47 | ZTA inh confirm inactive | EBNA1 counter inactive
CCNc1c([N+](=O)[O-])c(=O)oc2ccccc12	ZTA counter 35 | ZTA inh confirm inactive | EBNA1 counter inactive
CCOC(=O)C1=C(C)Nc2nc(SCC(=O)OC)nn2C1c1cc(F)cc(F)c1 (stereo not drawn)	none
COc1ccc2c(c1)[n+](=O)c(C(C)=O)c(C)n2[O-]	none
C=CCN1C(=O)/C(=C/c2ccc(OC)cc2)S/C1=N/c1nccs1	none
Cc1cccn2c(CN(C)C3CCOC3)c(C(=O)N3CCCCC3)nc12 (stereo not drawn)	none
CCCCCCCCCCC[N+](C)(C)CC/C=C1/c2ccccc2Sc2ccc(Cl)cc21	Bfl-1 A1 inh inconclusive, ZTA counter 40 | ZTA inh confirm inactive | EBNA1 counter inactive
COc1ccc(NC(=O)CSc2nc3ccccc3c(=O)n2CCCC(=O)NCC2CCCO2)c(OC)c1 (stereo not drawn)	none
COC(=O)c1ccc(Cn2cnc3c(cnn3-c3ccc(F)cc3)c2=O)o1	none
CCC(C)(C)NC(=O)C(c1ccc(OC)cc1)N(C(=O)CCC(=O)Nc1cc(C)on1)c1ccc2c(c1)OCO2 (stereo not drawn)	none
Cn1c2c(c(=O)n(C)c1=O)C(C(F)(F)F)(C(F)(F)F)N=C(c1ccccc1Cl)N2	none
Cc1ccc(S(=O)(=O)N(C)C)cc1NC(=O)COC(=O)C1=COCCO1	none (no result: EBNA-1 inh)
CCCCCCCCCC[N+](C)(C)CC/C=C1/c2ccccc2Sc2ccc(Cl)cc21	ZTA counter 34 | ZTA inh confirm inactive | EBNA1 counter inactive
N=C1/C(=C\c2ccc(-c3cccc(C(=O)O)c3)o2)C(=O)N=C2SC=C(c3ccccc3)N12	CSN inh 64, EBNA-1 inh 32 | EBNA-1 confirm 36 | ZTA counter trip inactive | MMP-2 counter 16 | Thrombin cntr 29
O=C(O)c1ccc(N/N=C/C2=C(N3CCOCC3)C(=C\c3ccccc3)/CC2)cc1	ZTA counter 69, HNF4A DNA FP 35 | ZTA inh confirm inactive | EBNA1 counter inactive
COc1ccc(/C=C2\CC/C(=C\c3ccc(OC)c(OC)c3)C2=O)cc1OC	none
COc1ccc(C2=NN(C(C#N)c3ccc(OC)cc3)C(c3ccccc3)C2)cc1 (stereo not drawn)	ZTA counter 35 | ZTA inh confirm inactive | EBNA1 counter inactive
C#CCOc1c(/C=C\c2nc(O)c([N+](=O)[O-])c(=O)[nH]2)cc(Br)cc1OC	ZTA counter 50 | ZTA inh confirm inactive | EBNA1 counter inactive
O=C(Cc1cccc(NC(=O)C2CCN(C(=O)CCc3ccccc3)CC2)c1)Nc1cccc(C(=O)N2CCCCC2)c1	none (no result: LANA-H2B inh, Bfl-1 A1 inh, ZTA counter, EBNA-1 inh)
COc1cccc(/C=c2\sc3nc(-c4cccs4)nn3c2=O)c1OC	none
CCC(C)Sc1cc(-c2nc3ccc(C)cn3c2NCc2ccccc2)ccc1OC (stereo not drawn)	ZTA counter 40 | ZTA inh confirm 93 | EBNA1 counter inactive
COc1ccc(N2CCN(S(=O)(=O)c3ccc(OC)cc3)CC2)cc1	ZTA counter 99 | ZTA inh confirm inactive | EBNA1 counter inactive
O=C(O)c1ccc(-c2sc(Nc3ccccc3)n[n+]2-c2ccc(F)cc2)cc1	none
Cc1ccc(-n2cccc2/C=C2/C(=N)N3C(=NC2=O)SN=C3S(C)(=O)=O)cc1Cl	CSN inh 59, EBNA-1 inh 32 | EBNA-1 confirm inactive | ZTA counter trip inactive | CSN5 deneddyl inactive | MMP-2 counter inactive | Thrombin cntr 39
CC(=O)Nc1cccc(NC(=O)COc2ccccc2C)c1	ZTA counter 94 | ZTA inh confirm inactive | EBNA1 counter inactive
CCOc1ccccc1N1CCN(C(=O)Nc2ccc(Cl)c(Cl)c2)CC1	none (no result: CSN inh, HNF4A DNA FP)
CCC(C(=O)O)n1cnc2scc(-c3ccc(C)c(C)c3)c2c1=O (stereo not drawn)	ZTA counter 117 | ZTA inh confirm inactive | EBNA1 counter inactive
Cc1cccc(Nc2nc(-c3ccccc3)c(C(=O)Nc3cccnc3)s2)c1	none
OCCN(CCO)CC(O)Cn1c2ccccc2c2ccccc21 (stereo not drawn)	ZTA counter 61 | ZTA inh confirm inactive | EBNA1 counter inactive
COc1cc(/C=C/c2[nH]c(=O)[nH]c(=O)c2[N+](=O)[O-])cc([N+](=O)[O-])c1O	ZTA counter 36 | ZTA inh confirm 55 | EBNA1 counter inactive
COc1cc(/C=C2\SC(=Nc3ccccc3)NC2=O)cc(Cl)c1O	none
C=CCn1c(NS(=O)(=O)c2ccccc2)c(S(=O)(=O)c2ccc(C)cc2)c2nc3ccccc3nc21	ZTA counter 56 | ZTA inh confirm inactive | EBNA1 counter inactive
CC1CCCCN1S(=O)(=O)c1ccc(C(=O)Nc2nnc(-c3ccccn3)o2)cc1 (stereo not drawn)	none
